According to PubChem BioAssay:
Calls of active or inactive are those of the source.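 The calls were made as follows, unless noted: active = NADPH fluorescence slope more negative than the mean of all samples by about 3 SD, 99.7% confidence; inactive = the rest.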

Legend:
[1] = inhibitors of TNFa-induced NFkB p65 translocation, primary screen, imaging, HUVEC, MLSMR starter and 10KST1 sets (AID 438;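 active = inhibition above 20% together with a positive visual image hit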;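 also: compound added about 3h40 before a 20 min TNFalpha stimulation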;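 as to inhibition: signal is the nuclear over cytoplasmic p65 intensity ratio per well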); conditions: HUVEC TNFa-induced p65 nuclear translocation; cell count: measured here: nuclei count (cytotoxicity indicator), at 2.08 µM; inhibition: at 2 µM, stronger effect = higher value, 0% TNFa-plus-vehicle, 100% no-TNFa wells
[2] = inhibitors of mutant huntingtin aggregation, primary screen, imaging, exon1htt(103Q)mCFP cells, high-content imaging (AID 483;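 active = visual image review flags a hit and inhibition of aggregation exceeds 20%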;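 also: compound exposure lasted 3 days before fixation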;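 as to nuclei count: percent of the per-plate median nuclei count of sample wells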); conditions: exon1htt(103Q)mCFP cell line, aggregate imaging, at 2 µM; inhibition of aggregation: stronger effect = higher value; nuclei count: measured here: cell count, toxicity
[3] = inhibitors of E-selectin induction by TNFa, primary screen, imaging, HUVEC, immunofluorescence, MLSMR starter and 10KST1 sets (AID 487;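 active = visually confirmed hit in the image check and inhibition above 20%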;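 as to inhibition: signal is fraction of cell area covered by stained E-selectin grains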;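 as to nuclei count: 100% = median nuclei count of all wells on the same plate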); conditions: HUVEC TNFalpha-induced E-selectin immunofluorescence imaging, at 2 µM; inhibition: stronger effect = higher value; nuclei count: measured here: cell number, toxicity
[4] = target: Voltage-gated potassium channel subunit beta-2 (Rattus norvegicus) (UniProt P62483); experiment: KvBeta enzyme negative modulators, primary screen, biochemical, NADPH fluorescence (AID 622;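 active = fluorescence slope higher than the sample average by over 3 SD, cut at about -0.22 in these data, passing the limit was not always enough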;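 also: slope of raw intensity against log time taken from 70 to 1610 s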); conditions: recombinant KvBeta, 4-cyanobenzaldehyde reduction, at 10 µM, stronger effect = higher value
Voltage-gated potassium channel subunit beta-2 (Rattus norvegicus), sequence (P62483 whole entry, looked up): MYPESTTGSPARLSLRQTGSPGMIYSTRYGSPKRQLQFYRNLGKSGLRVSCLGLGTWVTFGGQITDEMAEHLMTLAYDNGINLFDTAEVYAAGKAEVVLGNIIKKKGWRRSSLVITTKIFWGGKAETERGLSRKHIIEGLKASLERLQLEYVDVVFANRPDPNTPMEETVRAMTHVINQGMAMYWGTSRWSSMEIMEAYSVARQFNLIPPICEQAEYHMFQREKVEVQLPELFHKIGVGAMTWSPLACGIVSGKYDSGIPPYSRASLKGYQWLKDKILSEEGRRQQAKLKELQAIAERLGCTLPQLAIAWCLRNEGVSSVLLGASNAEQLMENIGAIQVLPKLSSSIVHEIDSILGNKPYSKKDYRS

[5] = target: Voltage-gated potassium channel subunit beta-2 (Rattus norvegicus) (UniProt P62483); experiment: KvBeta positive modulators, primary screen, biochemical, NADPH fluorescence (AID 623); conditions: Recombinant KvBeta, NADPH fluorescence decrease slope, 10 min; at 10 µM; stronger effect = lower value;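 also: fluorescence intensity change per second fitted from 20 to 320 s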
[6] = target: Muscarinic acetylcholine receptor M4 (Homo sapiens) (UniProt P08173); experiment: compounds altering M4/GIRK thallium flux, either direction, primary screen, M4 allosteric agonist project, cell-based, HEK293 M4/GIRK, BTC-AM (AID 625;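 active = fluorescence slope after compound addition differing from the mean of all tested samples at 99.7% confidence, mostly higher but some lower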;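 also: thallium influx through GIRK channels coupled to M4 in HEK293 cells with BTC-AM dye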); conditions: at 10 µM, actives lie on both sides
Muscarinic acetylcholine receptor M4 (Homo sapiens), sequence (P08173 whole entry, looked up): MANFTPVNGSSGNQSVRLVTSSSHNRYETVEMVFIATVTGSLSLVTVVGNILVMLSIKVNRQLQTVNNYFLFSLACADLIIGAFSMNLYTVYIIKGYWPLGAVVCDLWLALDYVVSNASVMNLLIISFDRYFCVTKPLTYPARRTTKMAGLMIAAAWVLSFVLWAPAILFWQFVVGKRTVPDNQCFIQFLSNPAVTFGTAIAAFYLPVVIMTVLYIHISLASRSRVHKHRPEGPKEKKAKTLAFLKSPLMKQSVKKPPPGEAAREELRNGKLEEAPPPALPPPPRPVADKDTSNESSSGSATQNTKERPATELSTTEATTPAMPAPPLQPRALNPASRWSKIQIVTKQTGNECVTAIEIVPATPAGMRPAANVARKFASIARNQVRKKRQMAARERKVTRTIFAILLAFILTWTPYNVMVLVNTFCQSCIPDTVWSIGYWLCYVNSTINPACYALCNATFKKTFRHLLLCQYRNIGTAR
Outline: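 Material: HEK293 cells with M4 receptor and GIRK channels; Times: cells overnight at 37 °C, BTC-AM loading 1 h, reads 2 min total; Technique: kinetic BTC-AM fluorescence sampled at 1 Hz, 10 s pre-addition baseline; Read-out basis: slope over 15–24 s of trace normalized to starting intensity; Controls: carbachol positive, DMSO negative.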

[7] = inhibitors of Sendai virus-induced IRF3 signaling, primary screen, TLR/RLR signaling modifier project, cell-based, Sendai virus stimulus, luciferase, 10K MLSCN set (AID 602276;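 active = inhibition at or above 50% at 10 µM; inactive = inhibition below 50%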;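 also: firefly luciferase from ISG56 promoter only with Renilla not read in this screen; 0% = Sendai virus plus DMSO and 100% = medium plus DMSO without virus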); conditions: HEK293 RL24 IRF3 luciferase reporter, at 10 µM, stronger effect = higher value
[8] = inhibitors of poly I:C-induced TLR3 signaling, primary screen, cell-based, poly I:C stimulus, luciferase, 10K MLSCN set (AID 602277;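 active = inhibition of the reporter signal at or above 50%; inactive = inhibition below 50%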); conditions: HEK293-TLR3 RL24 IRF3 luciferase reporter, at 10 µM, stronger effect = higher value

SMILES	cell count [1]	inhibition [1]	inhibition of aggregation [2]	nuclei count [2]	inhibition [3]	nuclei count [3]	fluorescence slope [4]	NADPH fluorescence slope [5]	fluorescence slope [6]	inhibition [7]	inhibition [8]
CCOc1ccc2[nH]c(=O)c(CN(CCOC)C(=O)N3CCOCC3)cc2c1	373	2.4% (inactive)	-4% (inactive)	90.4%	-3.2% (inactive)	99.9%	-0.395 (inactive)	3.3e-05 (inactive)	0.0064 (inactive)	3.22% (inactive)	12.3% (inactive)
Cc1onc(-c2ccccc2)c1C(=O)N1CCCSC1=Nc1ccccc1	665	6.5% (inactive)	12.6% (inactive)	110%	29.1% (inactive)	79.6%	-0.567 (inactive)	-5.7e-05 (inactive)	0.00639 (inactive)	10.2% (inactive)	31.9% (inactive)
Cc1[nH]c(=O)[nH]c(=O)c1S(=O)(=O)N(C)Cc1ccccc1	433	1.1% (inactive)	-2.7% (inactive)	110%	-90.2% (inactive)	110%	-0.491 (inactive)	3.7e-05 (inactive)	0.00478 (inactive)	3.97% (inactive)	13.8% (inactive)
COc1cccc(NC(=O)CSc2nnc(-c3cccs3)n2C)c1	576	-8.5% (inactive)	19.8% (inactive)	65.7%	-65.4% (inactive)	95.9%	-0.278 (inactive)	-5e-05 (inactive)	0.00909 (inactive)	8.77% (inactive)	6.56% (inactive)
CC(n1cnnn1)C12CC3CC(CC(C3)C1)C2 (centres undefined)	555	1.3% (inactive)	0.3% (inactive)	106%	16.7% (inactive)	114%	-0.495 (inactive)	0.000168 (inactive)	0.00589 (inactive)	16.5% (inactive)	32.3% (inactive)
CC(NO)C(C)(C)NO (centres undefined)	331	4.4% (inactive)	-7.5% (inactive)	101%	-18.8% (inactive)	126%	-0.493 (inactive)	9e-05 (inactive)	0.00819 (inactive)	3.35% (inactive)	10.7% (inactive)
O=C(CN(c1ccc(F)cc1)S(=O)(=O)c1ccc2c(c1)OCCO2)NCC1CCCO1 (centres undefined)	472	0.8% (inactive)	-6.6% (inactive)	92.4%	-58.6% (inactive)	107%	-0.453 (inactive)	-4.3e-05 (inactive)	0.00466 (inactive)	17% (inactive)	24.3% (inactive)
CCCc1cn(S(=O)(=O)c2ccc(OC)cc2OC)nc1N	364	-8.7% (inactive)	7.3% (inactive)	100%	-38.9% (inactive)	119%	-0.537 (inactive)	-3.9e-05 (inactive)	0.00411 (inactive)	-0.283% (inactive)	5.1% (inactive)
Nc1sccc1C(=O)c1ccccc1	339	-5.4% (inactive)	5.8% (inactive)	110%	-45.7% (inactive)	129%	-0.563 (inactive)	7.1e-06 (inactive)	0.00467 (inactive)	-12.1% (inactive)	-9.56% (inactive)
Cc1ccc(C)n1-c1ccc(N2CCOCC2)cc1	406	1% (inactive)	14.3% (inactive)	99.8%	-44.4% (inactive)	111%	-0.345 (inactive)	-5.6e-05 (inactive)	0.00513 (inactive)	11.4% (inactive)	8.15% (inactive)
CCOC(=O)CSc1nnc(CNC(=O)c2ccc(S(=O)(=O)N3CCCC3)cc2)n1C	617	1.2% (inactive)	1.3% (inactive)	96.9%	-54.4% (inactive)	122%	-0.58 (inactive)	-8.2e-06 (inactive)	0.00697 (inactive)	12.8% (inactive)	18.7% (inactive)
CN(C)C=Nc1nonc1N	429	9% (inactive)	-2% (inactive)	105%	24.6% (inactive)	99.3%	-0.584 (inactive)	-7.3e-05 (inactive)	0.00382 (inactive)	18% (inactive)	21% (inactive)
Cc1ccccc1-c1nc(CN2CCC(C(=O)NCc3cccnc3)CC2)c(C)o1	349	-2.3% (inactive)	-3.7% (inactive)	103%	-149% (inactive)	119%	-0.476 (inactive)	-0.000229 (inactive)	0.00551 (inactive)	7.42% (inactive)	17.2% (inactive)
N#Cc1ccc(CSc2nnc(-c3cnccn3)o2)cc1	489	-15% (inactive)	-20.4% (inactive)	106%	-60.9% (inactive)	105%	-0.555 (inactive)	-5.1e-06 (inactive)	0.00528 (inactive)	2.28% (inactive)	5.14% (inactive)
